Assays:
[1] = target: T1, Human immunodeficiency virus type 1 integrase (Human immunodeficiency virus 1, UniProt Q7ZJM1); experiment: Inhibitory concentration of compound against strand transfer of HIV-1 integrase in experiment 2
[2] = target: T1, Human immunodeficiency virus type 1 integrase; experiment: Inhibitory concentration of compound against 3'-processing of HIV-1 integrase in experiment 1
[3] = target: T1, Human immunodeficiency virus type 1 integrase; experiment: Inhibitory concentration of compound against 3'-processing of HIV-1 integrase in experiment 2
[4] = target: T1, Human immunodeficiency virus type 1 integrase; experiment: Inhibitory concentration of compound against strand transfer of HIV-1 integrase in experiment 1
[5] = target: T2, Human immunodeficiency virus type 2 integrase (Human immunodeficiency virus 2, UniProt P89582)
T2 sequence (P89582 whole entry): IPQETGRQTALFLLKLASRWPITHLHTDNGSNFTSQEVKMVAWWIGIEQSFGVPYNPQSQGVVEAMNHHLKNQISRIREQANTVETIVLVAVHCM

[6] = target: T2, Human immunodeficiency virus type 2 integrase; experiment: Inhibitory concentration of compound against 3'-processing of HIV-2 integrase
[7] = target: T1, Human immunodeficiency virus type 1 integrase; experiment: Inhibitory concentration of compound against disintegration (reversal of strand transfer)of HIV-1 integrase
In short: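 Disintegration run under the integrase assay conditions (200 nM enzyme preincubated 30 min at 30 °C in MnCl2/MOPS buffer, then 1 h with substrate). Substrate was a Y-shaped branched oligonucleotide mimicking a strand transfer product, 32P-labelled at the 5′ end of its 15-mer. The core-truncated mutant IN50-212 was used as enzyme. The 30-mer product was resolved on a denaturing 20% gel. IC50 was taken from a percent-inhibition plot.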

[8] = target: T1, Human immunodeficiency virus type 1 integrase; experiment: Inhibitory concentration of compound against 3'-processing of HIV-1 integrase in experiment 1&2
In short: (§1)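 Purified recombinant HIV-1 integrase (200 nM final) preincubated with inhibitor for 30 min at 30 °C. Buffer: 25 mM MOPS pH 7.2, 7.5 mM MnCl2, 50 mM NaCl, 10% DMSO, 10% glycerol, 0.1 mg/mL BSA. Then 20 nM 5′-32P-labelled 21-mer blunt-end U5 LTR duplex was added for 1 h. Products were resolved on a denaturing 20% polyacrylamide/urea gel. IC50 was read from a percent-inhibition versus concentration plot.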

[9] = target: T1, Human immunodeficiency virus type 1 integrase; experiment: Inhibitory concentration of compound against strand transfer of HIV-1 integrase in experiment 1&2; in short: as §1
[10] = target: T2, Human immunodeficiency virus type 2 integrase; experiment: Inhibitory concentration of compound against 3' processing of HIV-2 integrase
In short: (§2)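 Integrase (200 nM final) preincubated with inhibitor for 30 min at 30 °C in pH 7.2 MOPS/HEPES buffer with 7.5 mM MnCl2, 10% DMSO, BSA and 2-mercaptoethanol. Then 20 nM 5′-32P-labeled 21-mer U5 LTR duplex was added for 1 h. Quenched with formamide/EDTA dye and run on denaturing 20% PAGE. IC50 read from a plot of % inhibition against drug concentration.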

[11] = target: T2, Human immunodeficiency virus type 2 integrase; experiment: Inhibitory concentration of compound against strand transfer of HIV- integrase; in short: as §2
[12] = target: T2, Human immunodeficiency virus type 2 integrase; experiment: Inhibitory concentration of compound against strand transfer of HIV-2 integrase; in short: as §2

T1 sequence (Q7ZJM1 whole entry): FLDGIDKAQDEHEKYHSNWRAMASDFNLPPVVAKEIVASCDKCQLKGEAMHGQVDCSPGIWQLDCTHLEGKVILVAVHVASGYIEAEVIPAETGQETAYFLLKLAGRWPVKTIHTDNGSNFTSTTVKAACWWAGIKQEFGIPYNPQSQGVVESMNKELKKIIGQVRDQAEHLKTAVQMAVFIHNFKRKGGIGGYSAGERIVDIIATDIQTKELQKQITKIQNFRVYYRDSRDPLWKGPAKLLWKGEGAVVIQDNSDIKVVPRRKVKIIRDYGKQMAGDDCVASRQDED

Row | Compound | IC50 [1] [µM] | IC50 [2] [µM] | IC50 [3] [µM] | IC50 [4] [µM] | also measured
1 | O=C(O)c1cc(/N=N\c2ccccc2C(=O)O)ccc1O | 224 | 116 | 211 | 116 | –
2 | Cc1ncc(COP(=O)(O)O)c(C2NC(C(=O)O)CS2)c1O (stereo not given) | 31.7 | 91.7 | 75.1 | 93.4 | –
3 | Cc1c2cc(O)c(=O)cc-2oc2cc(O)c(O)cc12 | 0.9 | 1.1 | 1.5 | 1.1 | IC50 [5]: 1.5 µM; IC50 [6]: 2.3 µM
4 | COC(=O)c1c(C)cc(OC(=O)c2c(C)cc(O)c(C=O)c2O)c(C)c1O [ATRANORIN] | 44 | 61 | 62.4 | 36 | IC50 [7]: 128 µM
5 | CCCCCc1cc(O)cc2c1Oc1cc(O)cc(C(=O)CCCC)c1C(=O)O2 | 28.1 | 59.9 | 42.2 | 39.2 | –
6 | Nc1cc(C(=O)O)c(-c2cc(O)c(N)cc2C(=O)O)cc1O | – | 212 | – | 234 | –
7 | O=C(O)c1cnc2c(ccc3ncc(C(=O)O)c(O)c32)c1O | 6.1 | 7.6 | 6.1 | 9.8 | –
8 | CC(=O)C1=C(NNC(=O)c2ccccn2)[C@@]2(C)C(=CC1=O)Oc1c(C(C)=O)c(O)c(C)c(O)c12 | 55 | 73 | 60.8 | 48.5 | IC50 [7]: 39 µM
9 | O=C(c1ccc(O)cc1O)C1C(c2ccc(O)cc2)OC(c2ccc(O)cc2)C1C(=O)c1ccc(O)cc1O (stereo not given) | 129 | 165 | 169 | 143 | –
10 | Cc1cc(C(O)(c2cc(C)c(O)c(C(=O)O)c2)c2cc(C)c(O)c(C(=O)O)c2)cc(C(=O)O)c1O | 23 | 35.8 | 32.8 | 21.8 | –
11 | O=C(O)c1ccc(C(=O)O)c2c(C(=O)O)ccc(C(=O)O)c12 | 182 | 122 | 174 | 176 | –
12 | O=C(Nc1ccc(C(=O)O)c(O)c1)c1ccc(C(=O)Nc2ccc(O)c(C(=O)O)c2)cc1 | 20 | 23.6 | 25.2 | 16.3 | –
13 | Cc1cc(C(c2cc(C)c(O)c(C(=O)O)c2)c2cc(C)c(O)c(C(=O)O)c2)cc(C(=O)O)c1O | < 23.4 | 20.4 | < 23.4 | 16.7 | –
14 | Cc1cc(O)c(C=O)c2c1C(=O)Oc1c(COC(=O)/C=C/C(=O)O)c(O)c(C(=O)O)c(C)c1O2 [FUMARPROTOCETRARIC ACID] | 7.3 | – | – | – | IC50 [8]: 4.9 µM; IC50 [9]: 4.6 µM
15 | CCCCCC(=O)Cc1cc(O)cc2c1C(=O)Oc1cc(O)c(C(=O)O)c(CCCCC)c1O2 [PHYSODIC ACID] | – | – | – | – | IC50 [8]: 38.5 µM; IC50 [9]: 30.9 µM; IC50 [7]: 32.5 µM
16 | CC(=O)C1=C(O)C=C2Oc3c(C(C)=O)c(O)c(C)c(O)c3[C@@]2(C)C1=O [(+)-USNIC ACID] | – | – | – | – | IC50 [8]: 126 µM; IC50 [9]: 124 µM; IC50 [7]: 133 µM
17 | CCCCCc1cc2cc(O)cc(Oc3c(O)cc(O)c(C(=O)O)c3CCCCC)c2c(=O)o1 | – | 52.2 | – | 45.7 | IC50 [7]: 35 µM
18 | CCN(CC)c1ccc(Cc2ccc(N(C)C)c(Cl)c2)cc1 | 38.6 | 61.8 | 78.6 | 45.8 | –

Row | Compound | IC50 [1] [µM] | IC50 [2] [µM] | IC50 [3] [µM] | IC50 [4] [µM] | also measured
19 | COC(=O)c1c(C)c2c(c(C)c1O)OC(=O)c1c(C)cc(O)c(C=O)c1O2 | – | – | – | – | IC50 [8]: 5.4 µM; IC50 [9]: 4.4 µM; IC50 [7]: 26 µM
20 | COc1cc(C(=O)O)c2c(c1C)OC(=O)c1c(C)cc(O)c(C=O)c1O2 [PSOROMIC ACID] | 12.3 | 17 | 15.1 | 5.3 | –
21 | Cc1cc(O)c(C=O)c2c1C(=O)Oc1c(CO)c(O)c3c(c1O2)C(O)OC3=O (stereo not given) [SLAZINIC ACID] | 6.2 | 19 | 16 | 12.6 | –
22 | Cc1cc(Cc2cc(C)c(O)c(C(=O)O)c2)cc(C(=O)O)c1O | – | – | – | – | IC50 [8]: 61.8 µM; IC50 [9]: 68.5 µM
23 | Cc1cc(O)c(C=O)c2c1C(=O)Oc1c(C)c(O)c(C(=O)O)c(C)c1O2 | – | – | – | – | IC50 [8]: 4.6 µM; IC50 [9]: 6.5 µM; IC50 [7]: 33.5 µM
24 | O=C(NO)c1cc(O)c(O)c(O)c1 | 1.6 | 1.1 | 3.2 | 0.5 | IC50 [10]: 1.6 µM; IC50 [11]: 1.6 µM
25 | O=C(/C=C/c1ccc(O)c(O)c1)O[C@@H]1C[C@](O)(C(=O)O)C[C@@H](O)[C@H]1O (single isomer, unassigned) [CHLOROGENIC ACID] | 31.3 | 87.8 | 58.2 | 45.8 | –
26 | COc1cc(C)c2c(c1C=O)Oc1c(c(C)c(O)c3c1C(O)OC3=O)OC2=O (stereo not given) [STICTIC ACID] | 1.9 | 4.4 | 2.9 | 2.6 | IC50 [7]: 11.7 µM
27 | C[C@@](O)(/C=C/[C@H]1CC=CC(=O)O1)[C@@H](C[C@@H](O)C=CC=C/C=C/CO)OP(=O)(O)O [FOSTRIECIN] | 52.7 | 41.3 | 118 | 12.8 | –
28 | O=C(O)c1ccccc1C(c1cc(Br)c(O)c(Br)c1)c1ccc(Br)c(O)c1Br (stereo not given) | 27.2 | 43.7 | 25.6 | 38.8 | –
29 | O=C(NC(Cc1ccc(O)c(O)c1)C(=O)OCc1ccccc1)c1ccc([N+](=O)[O-])cc1 (stereo not given) | 76.6 | 163 | 253 | 55.4 | –
30 | COc1cc(C)c2c(c1C)OC(=O)c1c(C)c(Cl)c(O)c(C=O)c1O2 | 2.7 | 2.2 | 2.7 | 1.6 | IC50 [7]: 12.8 µM
31 | O=C(/C=C/c1ccc(O)c(O)c1)O[C@H]1[C@H](O)C[C@](O)(C(=O)O)C[C@H]1OC(=O)/C=C/c1ccc(O)c(O)c1 | 0.7 | 1.3 | 0.7 | 0.6 | IC50 [6]: 0.5 µM; IC50 [12]: 0.5 µM
32 | O=[N+]([O-])c1cccc(/C=N/CCN2CCN(CC/N=C/c3cccc([N+](=O)[O-])c3O)C2c2cccc([N+](=O)[O-])c2O)c1O | 49.5 | 52.7 | 60.8 | 36.7 | –
33 | O=C1C(O)=C(c2ccccc2)C12CSC1(CS2)C(=O)C(O)=C1c1ccccc1 (stereo not given) | 54.8 | 132 | 60 | 172 | –
34 | O=C1OC2C(O)COC2(O)C1(O)Cc1cc(O)c(O)c(Br)c1Br (stereo not given) | 24.3 | 64.7 | 28.7 | 50.2 | –
35 | CCOC(=O)c1cnc(NCCCNc2ncc(C(=O)OCC)c(=O)[nH]2)[nH]c1=O | 7.9 | 12.8 | 11.6 | 16.7 | –
